In series [1] the test system is Nakaseomyces glabratus. The experiment in a line: Antifungal activity against Candida glabrata ATCC 48435 at 62 ug/ml after 48 to 72 hrs by broth microdilution method. Type of series: functional. In general terms: Dilution methods test growth across graded concentrations, often in twofold steps.
Series [2] concerns Nakaseomyces glabratus. As to the kind of experiment: Antifungal activity against Candida glabrata ATCC 48435 after 48 to 72 hrs by broth microdilution method. Type of series: functional. The gist of the method:
(§1)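 Broth microdilution per NCCLS. Organisms were subcultured on Sabouraud agar. Inoculum was 5–7 colonies from YM agar in sterile water, adjusted to 0.5 McFarland at 530 nm (1–5×10⁶ cells/mL stock), held 30 min at RT, then diluted 1:50 in HEPES-buffered RPMI 1640. DMSO stocks were twofold-diluted, with final DMSO ≤1%. Plates ran 48–72 h at 35 °C, humid. MIC is the lowest concentration giving ≥80% growth reduction vs drug-free wells, scored visually. Fluconazole or amphotericin B ran as drug control.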

Series [3] deals with Candida albicans. The experiment in a line: Antifungal activity against Candida albicans ATCC 10231 after 48 to 72 hrs by broth microdilution method. Type of series: functional. The gist of the method:
as §1

Series [4] relates to Candida albicans. As to the kind of experiment: Antifungal activity against Candida albicans ATCC 10231 at 8 ug/ml after 48 to 72 hrs by broth microdilution method. The series is classed as functional.
The subject of series [5] is Nakaseomyces glabratus. The experiment in a line: Antifungal activity against Candida glabrata ATCC 48435 at 16 ug/ml after 48 to 72 hrs by broth microdilution method. Type of series: functional.
Series [6] relates to Candida albicans. As to the kind of experiment: Antifungal activity against Candida albicans ATCC 10231 at 62 ug/ml after 48 to 72 hrs by broth microdilution method. The series is classed as functional.
Series [7] relates to HepG2. The experiment in a line: Cytotoxicity against human HepG2 cells assessed as cell viability at 2 to 200 ug/ml after 24 hrs by MTT assay. The settings on record: hepg2, 24 h. The series is classed as cell-based. In short, it runs like this: (§2)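 MTT (tetrazolium) assay in Vero and HepG2 cells. Cells were pre-grown 24 h at 37 °C/5% CO₂ in DMEM with 10% FBS. Compounds diluted in media at the fungal MIC and at 5×, 10× and 100× MIC, then exposed 24 h. Dye was added for 1–4 h, then stop solution for 1 h at RT; A570 read. Viability was taken as % of 1% DMSO no-drug wells, with 0.1% saponin as death control. Triplicate, mean ± SD.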

A short description of series [8]: Cytotoxicity against african green monkey Vero cells assessed as cell viability at 10 times MIC80 for fungus after 24 hrs by MTT assay. The series is classed as cell-based. The settings on record: chlorocebus sabaeus, read-out: Activity. The gist of the method:
as §2

Series [9] deals with Nakaseomyces glabratus. As to the kind of experiment: Antifungal activity against Candida glabrata CS 177.93 at 0.195 to 100 uM after 24 to 48 hrs in presence of 3% ethanol. The series is classed as functional, organism-based. In short, it runs like this:
(§3)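 Cells grown overnight in YPD at 30 °C, washed, then seeded at ~10³ cells/well (10⁴ cells/mL) in YPD (2% glucose), YPG (3% glycerol) or YPE (3% ethanol), pH 6.5. Drug at 0 and 0.195–100, final DMSO 0.5%. Two repeat experiments.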

The test system of series [10] is Nakaseomyces glabratus. The experiment in a line: Antifungal activity against Candida glabrata CS 177.93 at 0.195 to 100 uM after 24 to 48 hrs in presence of 3% glycerol. The series is classed as functional, organism-based. The gist of the method: as §3
In series [11] the test system is Nakaseomyces glabratus. As to the kind of experiment: Antifungal activity against Candida glabrata CS 177.93 at 0.195 to 100 uM after 24 to 48 hrs in presence of 2% glucose. The series is classed as functional, organism-based. The gist of the method: as §3
Series [12] has as its system Candida albicans. The experiment in a line: Antifungal activity against Candida albicans SC5314 at 0.195 to 100 uM after 24 to 48 hrs in presence of 3% ethanol. The series is classed as functional, organism-based. In short, it runs like this: as §3
Series [13] deals with Candida albicans. The experiment in a line: Antifungal activity against Candida albicans SC5314 at 0.195 to 100 uM after 24 to 48 hrs in presence of 3% glycerol. Type of series: functional, organism-based. The gist of the method: as §3
Series [14] deals with Candida albicans. The experiment in a line: Antifungal activity against Candida albicans SC5314 at 0.195 to 100 uM after 24 to 48 hrs in presence of 2% glucose. The series is classed as functional, organism-based. In short, it runs like this:
as §3

Series [15] relates to Candida albicans. The experiment in a line: Antifungal activity against Candida albicans. The series is classed as functional, organism-based. The gist of the method: as §1
Series [16] can be described thus: Cytotoxicity against african green monkey Vero cells assessed as cell viability at 2 to 200 ug/ml after 24 hrs by MTT assay. Type of series: cell-based. The following applies: chlorocebus sabaeus, read-out: Activity. The gist of the method: as §2
In general terms: Tetrazolium assays rely on reduction of a dye to a coloured formazan, in cell work by metabolically active cells.

Series [17] has as its system HepG2. As to the kind of experiment: Cytotoxicity against human HepG2 cells assessed as cell viability at 8 to 800 ug/ml after 24 hrs by MTT assay. The series is classed as cell-based. The settings on record: hepg2, 24 h. In short, it runs like this:
as §2

The nature of series [18]: Cytotoxicity against african green monkey Vero cells assessed as cell viability at 8 to 800 ug/ml after 24 hrs by MTT assay. The following applies: chlorocebus sabaeus, read-out: Activity. The series is classed as cell-based. The gist of the method: as §2
The test system of series [19] is Candida albicans. As to the kind of experiment: Antifungal activity against Candida albicans ATCC 10231 at 16 ug/ml after 48 to 72 hrs by broth microdilution method. The series is classed as functional.
Series [20] concerns Nakaseomyces glabratus. The experiment in a line: Antifungal activity against Candida glabrata ATCC 48435 at 31 ug/ml after 48 to 72 hrs by broth microdilution method. Type of series: functional.
Series [21] deals with Nakaseomyces glabratus. The experiment in a line: Antifungal activity against Candida glabrata ATCC 48435 at 125 ug/ml after 48 to 72 hrs by broth microdilution method. Type of series: functional, organism-based. The gist of the method: (§4)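 Broth microdilution per NCCLS. Inocula come from 5–7 colonies on YM agar, suspended in sterile water and adjusted to 0.5 McFarland at 530 nm (stock 1×10⁶–5×10⁶ cells/mL), then diluted 1:50 in HEPES-buffered RPMI 1640. Compounds in DMSO (final ≤1%) are added as a 10-fold dilution into the suspension. Plates run 48–72 h at 35 °C, humid. Growth is scored visually; the endpoint is ≥80% reduction versus drug-free wells.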

Series [22] deals with Candida albicans. As to the kind of experiment: Antifungal activity against Candida albicans ATCC 10231 at 125 ug/ml after 48 to 72 hrs by broth microdilution method. The series is classed as functional, organism-based. In short, it runs like this:
as §4

≈ marks a conversion by molar mass, not a printed value. Calls of active or inactive are those of the source. Unless noted, the calls are words filed in the database; no cut-off is given here.

As for `COc1ccc(C(=O)N/N=C/C2C(=O)NC(=O)NC2=O)cc1`, in the series with Nakaseomyces glabratus [1], the inhibition (as a rule, the relative decrease from the control value, in per cent) at 62 µg/mL was under 50%. Moreover, the MIC80 (in general, the lowest concentration that inhibits either 80% of growth or 80% of the strains tested, depending on the study) against Nakaseomyces glabratus [2] is 62 µg/mL (≈ 204 µM). Further, the MIC80 entry in the series with Candida albicans [3] was “inactive”.
In turn, `O=C1NC(=O)C(/C=N/c2ccccc2O)C(=O)N1` yielded an inhibition at 8 µg/mL with Candida albicans [4] of under 50%. In addition, the MIC80 result with Nakaseomyces glabratus [2] was “inactive”. Further, the MIC80 with Candida albicans [3] stood at 8 µg/mL (≈ 32.4 µM).
In the case of `O=C1NC(=O)C(/C=N/NC(=O)c2ccc([N+](=O)[O-])cc2)C(=O)N1`, the inhibition at 16 µg/mL with Nakaseomyces glabratus [5] is under 50%. This molecule also had an inhibition at 62 µg/mL in the series on Candida albicans [6] of under 50%. In addition, the MIC80 in the series on Nakaseomyces glabratus [2] was determined as 16 µg/mL (≈ 50.1 µM); against Candida albicans [3], 62 µg/mL (≈ 194 µM).
As to `CN1C(=O)C(/C=N/Nc2ccccc2)C(=O)N(C)C1=O`, the Activity entry with HepG2 [7] is on record as “Toxic”. Besides, the viability at 24 h in series [8] came out at 80%. The MIC80 was 2 µg/mL (≈ 7.29 µM) with Nakaseomyces glabratus [2] and 4 µg/mL (≈ 14.6 µM) against Candida albicans [3].
With `O=C1NC(=O)C(/C=N/Nc2ccc([N+](=O)[O-])cc2)C(=O)N1`, the result in the series with Nakaseomyces glabratus [9], in the series on Nakaseomyces glabratus [10], in the series with Nakaseomyces glabratus [11], in the series with Candida albicans [12], with Candida albicans [13] and with Candida albicans [14] was Active. The Activity entry was “Dose-dependent effect” in the series with Candida albicans [15] and “Toxic” with HepG2 [7]. The viability at 24 h in series [8] came out at 80%. Also, the MIC80 against Nakaseomyces glabratus [2] is 1 µg/mL (≈ 3.43 µM); in the series with Candida albicans [3] it was 2 µg/mL (≈ 6.87 µM).
Take `C/C(=N\Nc1ccc([N+](=O)[O-])cc1)C1C(=O)NC(=O)NC1=O`: the Activity result with HepG2 [7] is “Toxic”. Also, the viability at 24 h in series [16] worked out at 35%. The MIC80 against Nakaseomyces glabratus [2] and in the series with Candida albicans [3] was 2 µg/mL (≈ 6.55 µM) in each case.
As for `CN1C(=O)C(/C=N/c2ccccc2O)C(=O)N(C)C1=O`, the Activity result in the series with HepG2 [17] was “Toxic”. Besides, the viability at 24 h in [18] is 35%. In addition, the inhibition at 8 µg/mL in the series with Candida albicans [4] is under 50%. Further, the MIC80 entry in the series on Nakaseomyces glabratus [2] is “inactive”. The MIC80 with Candida albicans [3] turned out to be 8 µg/mL (≈ 29.1 µM).
Consider `CN1C(=O)C(/C=N/Nc2ccc([N+](=O)[O-])cc2)C(=O)N(C)C1=O`, for which the Activity result with HepG2 [7] is “Toxic”. In addition, the viability at 24 h in [8] came out at 80%. Besides, the MIC80 with Nakaseomyces glabratus [2] and in the series on Candida albicans [3] was 2 µg/mL (≈ 6.26 µM) throughout.
Molecule `Cc1ccc(S(=O)(=O)N/N=C/C2C(=O)NC(=O)NC2=O)cc1` had an inhibition at 16 µg/mL in the series on Candida albicans [19] of under 50%. Moreover, the MIC80 entry with Nakaseomyces glabratus [2] is “inactive”. The MIC80 against Candida albicans [3] was found to be 16 µg/mL (≈ 49.3 µM).
Turning to `CN/N=C(\C)C1C(=O)NC(=O)NC1=O`, the inhibition at 31 µg/mL in the series on Nakaseomyces glabratus [20] was under 50%. Further, the MIC80 against Nakaseomyces glabratus [2] turned out to be 31 µg/mL (≈ 156 µM). In the series with Candida albicans [3], the MIC80 result was “inactive”.
`COc1ccc(C(=O)N/N=C/C2C(=O)N(C)C(=O)N(C)C2=O)cc1`: the inhibition at 62 µg/mL with Candida albicans [6] was under 50%. Also, the MIC80 in the series on Nakaseomyces glabratus [2] was determined as 31 µg/mL (≈ 93.3 µM); against Candida albicans [3], 62 µg/mL (≈ 187 µM).
As to `O=C1NC(=O)N(c2ccccc2)C(=O)C1C(=O)c1ccc(O)cc1` (stereo unspecified), the result in the series with Nakaseomyces glabratus [21] and in the series on Candida albicans [22] was inactive.
For the molecule `CCCCCCCC1C(=O)NC(=O)NC1=O`, the result in the series with Nakaseomyces glabratus [21] and in the series with Candida albicans [22] was inactive.
Consider `CN(C)c1ccc(CC2(CCCc3ccccc3)C(=O)NC(=O)NC2=O)cc1`, for which the result with Nakaseomyces glabratus [21] and with Candida albicans [22] was inactive.
Regarding `CC(=O)C1C(=O)NC(=O)N(c2ccccc2)C1=O` (stereo unspecified), the result in the series on Nakaseomyces glabratus [21] and in the series on Candida albicans [22] was inactive.
Consider `O=C1NC(=O)C(C(=O)c2cccc([N+](=O)[O-])c2)C(=O)N1`, for which the outcome with Nakaseomyces glabratus [21] and in the series on Candida albicans [22] was inactive.
For the molecule `C/C(=N\Nc1ccccc1)C1C(=O)N(C)C(=O)N(C)C1=O`, the Activity entry with HepG2 [7] was “Toxic”. In series [16], the viability at 24 h worked out at 35%. The MIC80 in the series with Nakaseomyces glabratus [2] and against Candida albicans [3] was 2 µg/mL (≈ 6.94 µM) throughout.
For `CCCCN1C(=O)NC(=O)C(C(=O)c2ccc(OC)cc2)C1=O` (stereo unspecified), the outcome with Nakaseomyces glabratus [21] and in the series on Candida albicans [22] was inactive.
Turning to `CN/N=C/C1C(=O)N(C)C(=O)N(C)C1=O`, the inhibition at 62 µg/mL with Candida albicans [6] is under 50%. Also, the MIC80 in the series on Nakaseomyces glabratus [2] turned out to be 125 µg/mL (≈ 589 µM); in the series with Candida albicans [3] it was 62 µg/mL (≈ 292 µM).
The like results for `CN1C(=O)C(/C=N/NC(=O)c2ccc([N+](=O)[O-])cc2)C(=O)N(C)C1=O` were, in that order, under 50%, 125 µg/mL (≈ 360 µM) and 62 µg/mL (≈ 179 µM).
With `O=C1NC(=O)C(Cc2ccc3ccccc3c2)C(=O)N1`, the outcome with Nakaseomyces glabratus [21] and with Candida albicans [22] was inactive.

Source of the values: ChEMBL document CHEMBL3102843, “Synthesis and antifungal activity of substituted 2,4,6-pyrimidinetrione carbaldehyde hydrazones” (Bioorg Med Chem, 2014).
